PubChem BioAssay
Calls of active or inactive are those of the source.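 The calls were made as follows, unless noted: active = viability at or below 10% of carrier control in both of two separate runs; inconclusive = viability at or below 10% in only one of the two runs; inactive = the rest.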

How the values were obtained:
[1] = reducers of endogenous Her2 protein level, primary screen, SKBR3 breast tumor cells, AlphaScreen, ATP viability (AID 461;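 active = Her2 level under about 52% in both replicate screens, with viability over 70% of control, limit read from the data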;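 as to Her2 level: lower value means less Her2 protein in the cells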;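 as to viability: percent of carrier control wells set as 100% viability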); conditions: 18-24 h, measured here: SKBR3 viability, ATP luminescence, at 10 µM
[2] = target: Receptor tyrosine-protein kinase erbB-2 (Homo sapiens) (UniProt P04626); assay: as above; conditions: 18-24 h, at 10 µM, stronger effect = lower value
Receptor tyrosine-protein kinase erbB-2 (Homo sapiens), sequence (P04626 whole entry, looked up): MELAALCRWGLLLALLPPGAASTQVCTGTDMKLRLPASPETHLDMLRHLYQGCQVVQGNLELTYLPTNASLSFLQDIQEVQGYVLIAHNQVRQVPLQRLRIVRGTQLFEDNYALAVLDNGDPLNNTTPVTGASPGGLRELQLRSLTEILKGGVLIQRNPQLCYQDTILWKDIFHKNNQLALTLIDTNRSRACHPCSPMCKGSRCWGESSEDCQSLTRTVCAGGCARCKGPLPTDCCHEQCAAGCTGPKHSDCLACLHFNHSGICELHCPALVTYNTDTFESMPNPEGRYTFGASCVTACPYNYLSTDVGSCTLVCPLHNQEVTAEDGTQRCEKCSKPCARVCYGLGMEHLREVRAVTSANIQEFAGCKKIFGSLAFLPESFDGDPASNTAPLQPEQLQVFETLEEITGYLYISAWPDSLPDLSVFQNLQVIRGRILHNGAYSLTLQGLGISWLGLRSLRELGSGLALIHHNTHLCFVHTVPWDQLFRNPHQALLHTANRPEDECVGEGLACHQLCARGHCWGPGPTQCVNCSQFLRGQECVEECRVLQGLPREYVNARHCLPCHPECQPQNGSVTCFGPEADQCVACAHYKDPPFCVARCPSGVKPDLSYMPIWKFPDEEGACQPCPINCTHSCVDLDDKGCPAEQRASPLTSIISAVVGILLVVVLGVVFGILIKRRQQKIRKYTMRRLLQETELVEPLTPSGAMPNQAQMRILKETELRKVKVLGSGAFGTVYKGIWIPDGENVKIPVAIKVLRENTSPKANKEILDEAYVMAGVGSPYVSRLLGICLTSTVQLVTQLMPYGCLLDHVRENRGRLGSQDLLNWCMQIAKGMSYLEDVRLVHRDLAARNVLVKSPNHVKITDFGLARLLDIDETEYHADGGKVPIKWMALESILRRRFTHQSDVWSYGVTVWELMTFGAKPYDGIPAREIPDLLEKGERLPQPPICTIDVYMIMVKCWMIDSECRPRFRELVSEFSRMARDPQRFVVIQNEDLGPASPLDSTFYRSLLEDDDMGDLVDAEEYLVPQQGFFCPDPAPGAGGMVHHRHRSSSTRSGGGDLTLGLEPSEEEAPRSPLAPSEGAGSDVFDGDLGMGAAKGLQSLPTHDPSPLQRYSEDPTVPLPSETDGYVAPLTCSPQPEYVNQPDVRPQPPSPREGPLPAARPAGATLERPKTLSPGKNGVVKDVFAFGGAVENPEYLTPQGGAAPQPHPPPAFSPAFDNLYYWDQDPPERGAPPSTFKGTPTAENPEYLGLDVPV

[3] = SK-BR-3 cell growth inhibitors, pilot screen, 24 h, human (AID 572); conditions: SK-BR-3 viability, CellTiter-Glo luminescence, at 10 µM, stronger effect = lower value;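 also: compound exposure lasted between 18 and 24 h rather than exactly 24 h; 100% = carrier-treated control wells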
[4] = HUVEC growth inhibition – cell-based, human, primary screen (AID 575;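 active = viability at or below 30% in both replicate assays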;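 also: 100% = median of untreated cell wells with 0.1% DMSO on each plate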); conditions: HUVEC proliferation, CellTiter-Glo luminescence, 72 h; at 10 µM; stronger effect = lower value
Method in brief: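 Timing: 72 h treatment at 37 °C; material: HUVEC primary cells; technique: CellTiter-Glo luminescence measuring cellular ATP; controls: vehicle and MePR control wells; measure: percent of median DMSO-control luminescence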

[5] = growth inhibitors of H69AR lung tumor, primary screen, human, duplicate replicates (AID 580;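 active = viability at or under a set limit in both replicates, limit being median viability minus 3 SD, cut at about 48% in these data, passing the limit was not always enough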;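 also: 100% = mean luminescence of untreated wells and 0% = no signal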); conditions: H69AR lung tumor cells viability, ATP luminescence, 72 h; at 10 µM; stronger effect = lower value
[6] = reversal of MRP1-mediated doxorubicin resistance, pilot screen, H69AR cells, doxorubicin co-treatment (AID 601;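 active = viability loss from added drug above about 55%, and viability with drug at most 40%, in both replicates, limit read from the data, passing the limit was not always enough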); conditions: CellTiter-Glo, 72 h, at 10 µM; for differential viability (reversal): stronger effect = higher value
[7] = 384-well plate pilot, post-Golgi transport modulator project, inhibition of yeast transport mutant growth (AID 636; in the data active = inhibition above about 31%); conditions: absorbance 615 nm, about 18 h, stronger effect = higher value
[8] = growth suppression of yeast trafficking mutant, preliminary HTS, modulators of trafficking downstream of Golgi apparatus project, 1536-format plate, OD 615 nm (AID 637; in the data active = inhibition above about 30%); conditions: yeast transport mutant growth, absorbance 615 nm, 18 h; stronger effect = higher value
[9] = H69AR cells + 2 uM doxorubicin, measured here: viability with 2 uM doxorubicin, stronger effect = lower value
[10] = H69AR cells, compound alone cytotoxicity

Compound	viability [1] [%]	Her2 level [2]	viability [3]	viability [4]	viability [5]	differential viability (reversal) ([6]; H69AR cells + 2 uM doxorubicin)	viability [6, 9] [%]	viability [6, 10] [%]	inhibition [7]	inhibition [8]
O=c1oc2ccccc2c2c1ncn2-c1ccccc1	100	96% (inactive)	100% (inactive)	90.4% (inactive)	89.1% (inactive)	-8.58% (inactive)	97.7	89.1	0.52% (inactive)	-2.13% (inactive)
COCCNC(=O)C(c1ccncc1)N(C(=O)Cn1nnc2ccccc21)c1ccc(OC)cc1 (stereo not given)	96	73.5% (inactive)	96% (inactive)	97.7% (inactive)	104% (inactive)	9.12% (inactive)	95.1	104	-7.03% (inactive)	8.03% (inactive)
Cc1ccc(Cn2nnc3c(=O)n(CC(=O)NCC4CCCO4)cnc32)cc1 (stereo not given)	97	88.5% (inactive)	97% (inactive)	105% (inactive)	104% (inactive)	13.4% (inactive)	90.4	104	-6.05% (inactive)	-0.79% (inactive)
O=C(NCC1COc2ccccc2O1)c1ccccc1 (stereo not given)	79	95% (inactive)	79% (inactive)	113% (inactive)	92.9% (inactive)	2.58% (inactive)	90.4	92.9	-4.27% (inactive)	0.33% (inactive)
CCn1c(Cc2ccc(OC)cc2)nnc1SCC(=O)Nc1cccc(C(=O)OC)c1	89.5	86.5% (inactive)	89.5% (inactive)	85.8% (inactive)	103% (inactive)	7.12% (inactive)	95.7	103	-1.45% (inactive)	-2.86% (inactive)
CN(C)c1ccc(NC(=O)CSCc2nc3c(nnn3Cc3ccc(F)cc3)c(=O)[nH]2)cc1	89.5	83.5% (inactive)	89.5% (inactive)	110% (inactive)	94% (inactive)	4.32% (inactive)	89.7	94	-6.49% (inactive)	0% (inactive)
CCn1cc(C(=O)Nc2cc3c(cc2NC(C)=O)OCCO3)c(=O)c2ccc(C)nc21	96.5	100% (inactive)	96.5% (inactive)	106% (inactive)	91% (inactive)	-4.02% (inactive)	95	91	-6.13% (inactive)	0.48% (inactive)
O=C(Nc1ccc(Cc2ccc(NC(=O)N3CCOCC3)cc2)cc1)N1CCOCC1	97	94% (inactive)	97% (inactive)	90.1% (inactive)	98.5% (inactive)	15.7% (inactive)	82.8	98.5	-4.87% (inactive)	-1.17% (inactive)
Cc1onc(-c2ccccc2Cl)c1C(=O)NCc1cccnc1	103	102% (inactive)	103% (inactive)	110% (inactive)	94.5% (inactive)	9.16% (inactive)	85.4	94.5	-4.8% (inactive)	6.13% (inactive)
CC(C)OC(=O)CSc1nnc(-c2ccco2)n1N	99.5	112% (inactive)	99.5% (inactive)	90.4% (inactive)	107% (inactive)	14% (inactive)	93.2	107	-5% (inactive)	-5.33% (inactive)
O=C(O)CCCNS(=O)(=O)c1ccc(NCc2ccccc2)c(C(=O)O)c1	87	94% (inactive)	87% (inactive)	92.3% (inactive)	93% (inactive)	1.6% (inactive)	91.4	93	-6.89% (inactive)	0.83% (inactive)
CC(C)Cn1c(CN2CCN(c3ccccc3F)CC2)nc2c1c(=O)[nH]c(=O)n2C	93	93% (inactive)	93% (inactive)	72.9% (inactive)	93% (inactive)	8.27% (inactive)	84.8	93	-4.27% (inactive)	-0.66% (inactive)
CCc1nnc(NC(=O)CN2CCN(c3ccccc3OC)CC2)s1	99.5	89% (inactive)	99.5% (inactive)	64.9% (inactive)	50.7% (inactive)	25.5% (inactive)	25.2	50.7	-0.39% (inactive)	-5.56% (inactive)
COCCN(C(=O)Cn1nnc2ccccc21)C(C(=O)NC1CCCC1)c1cc(OC)ccc1OC (stereo not given)	86	106% (inactive)	86% (inactive)	101% (inactive)	93.9% (inactive)	-0.19% (inactive)	94.1	93.9	-0.8% (inactive)	-4.92% (inactive)
O=C1CN=C(Nc2cccc(C(F)(F)F)c2)N1C1CCCC1	97	119% (inactive)	97% (inactive)	101% (inactive)	82.5% (inactive)	-15.2% (inactive)	97.7	82.5	-3.33% (inactive)	-1.8% (inactive)
